Source: ChEMBL document CHEMBL5058577, “EUbOPEN Chemogenomics Library 2 (Multiplex)” (2022)

Test system: U2OS
Test: Multiplex assay against U2OS
Assay type: toxicity, cell-based
Conditions: human
Outline: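 Compound was added to live cells that had been stained at seeding with Hoechst33342, BioTracker Green Microtubule Cytoskeleton Dye, MitoTracker Red and Annexin V Alexa Fluor 680, and imaging followed on a CQ1 microscope at 37°C and 5% CO2. CellPathfinder machine-learning gating divided cells into Hoechst high-intensity objects or normal cells, normal cells into healthy, pyknosed or fragmented nuclei, and pyknosed cells into mitotic or apoptotic. Tubulin, mitochondrial-mass and membrane-permeability phenotypes are per cents of healthy-nucleus cells.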

[1] = 12 h, 1 µM, compound concentration 1 uM, replicate 1
[2] = 12 h, 1 µM, compound concentration 1 uM, replicate 2
[3] = 12 h, 10 µM, compound concentration 10 uM, replicate 1
[4] = 12 h, 10 µM, compound concentration 10 uM, replicate 2
[5] = 24 h, 1 µM, compound concentration 1 uM, replicate 1
[6] = 24 h, 1 µM, compound concentration 1 uM, replicate 2
[7] = 24 h, 10 µM, compound concentration 10 uM, replicate 1
[8] = 24 h, 10 µM, compound concentration 10 uM, replicate 2
[9] = 48 h, 1 µM, compound concentration 1 uM, replicate 1
[10] = 48 h, 1 µM, compound concentration 1 uM, replicate 2
[11] = 48 h, 10 µM, compound concentration 10 uM, replicate 1
[12] = 48 h, 10 µM, compound concentration 10 uM, replicate 2

In the case of `Cc1ccc(C(C)(O)c2nc3ccccc3s2)c(C)c1` (centres undefined), the “Population Apoptotic (%)” value [1] is reported as 86%, the “Population Fragmented Nuclei (%)” value [1] is reported as 19% and the “Population Healthy Nuclei (%)” value [1] is reported as 70%. For the same compound, the “Population Hoechst High Intensity Objects (%)” value [1] was 3%, the “Population Membrane Permeable-Phenotype (%)” value [1] was 4% and the “Population Mitochondria Different-Phenotype (%)” value [1] was 1%. The “Population Mitotic Cells (%)” value [1] was 13%, the “Population Normal (%)” value [1] was 96% and the “Population Pyknosed Nuclei (%)” value [1] was 9%. The “Population Tubulin-Different-Phenotype (%)” value [1] was 2%, the “Total Cell Count” value [1] was 249 and the “Population Apoptotic (%)” value [2] was 100%. The “Population Fragmented Nuclei (%)” value [2] was 17%, the “Population Healthy Nuclei (%)” value [2] was 78% and the “Population Hoechst High Intensity Objects (%)” value [2] was 0%. For the same compound, the “Population Membrane Permeable-Phenotype (%)” value [2] was 9%, the “Population Mitochondria Different-Phenotype (%)” value [2] was 4% and the “Population Mitotic Cells (%)” value [2] was 0%. For the same compound, the “Population Normal (%)” value [2] was 99%, the “Population Pyknosed Nuclei (%)” value [2] was 3% and the “Population Tubulin-Different-Phenotype (%)” value [2] was 5%. For the same compound, the “Total Cell Count” value [2] was 141, the “Population Apoptotic (%)” value [3] was 100% and the “Population Fragmented Nuclei (%)” value [3] was 25%. For the same compound, the “Population Healthy Nuclei (%)” value [3] was 67%, the “Population Hoechst High Intensity Objects (%)” value [3] was 2% and the “Population Membrane Permeable-Phenotype (%)” value [3] was 9%. For the same compound, the “Population Mitochondria Different-Phenotype (%)” value [3] was 3%, the “Population Mitotic Cells (%)” value [3] was 0% and the “Population Normal (%)” value [3] was 97%. For the same compound, the “Population Pyknosed Nuclei (%)” value [3] was 6%, the “Population Tubulin-Different-Phenotype (%)” value [3] was 3% and the “Total Cell Count” value [3] was 234. For the same compound, the “Population Apoptotic (%)” value [4] was 66%, the “Population Fragmented Nuclei (%)” value [4] was 18% and the “Population Healthy Nuclei (%)” value [4] was 77%. For the same compound, the “Population Hoechst High Intensity Objects (%)” value [4] was 4%, the “Population Membrane Permeable-Phenotype (%)” value [4] was 3% and the “Population Mitochondria Different-Phenotype (%)” value [4] was 1%. For the same compound, the “Population Mitotic Cells (%)” value [4] was 33%, the “Population Normal (%)” value [4] was 95% and the “Population Pyknosed Nuclei (%)” value [4] was 3%. For the same compound, the “Population Tubulin-Different-Phenotype (%)” value [4] was 1%, the “Total Cell Count” value [4] was 89 and the “Population Apoptotic (%)” value [5] was 92%. For the same compound, the “Population Fragmented Nuclei (%)” value [5] was 22%, the “Population Healthy Nuclei (%)” value [5] was 69% and the “Population Hoechst High Intensity Objects (%)” value [5] was 1%. For the same compound, the “Population Membrane Permeable-Phenotype (%)” value [5] was 4%, the “Population Mitochondria Different-Phenotype (%)” value [5] was 0% and the “Population Mitotic Cells (%)” value [5] was 7%. The “Population Normal (%)” value [5] was 98%, the “Population Pyknosed Nuclei (%)” value [5] was 8% and the “Population Tubulin-Different-Phenotype (%)” value [5] was 3%. For the same compound, the “Total Cell Count” value [5] was 327, the “Population Apoptotic (%)” value [6] was 90% and the “Population Fragmented Nuclei (%)” value [6] was 13%. For the same compound, the “Population Healthy Nuclei (%)” value [6] was 80%, the “Population Hoechst High Intensity Objects (%)” value [6] was 0% and the “Population Membrane Permeable-Phenotype (%)” value [6] was 6%. For the same compound, the “Population Mitochondria Different-Phenotype (%)” value [6] was 3%, the “Population Mitotic Cells (%)” value [6] was 10% and the “Population Normal (%)” value [6] was 99%. The “Population Pyknosed Nuclei (%)” value [6] was 6%, the “Population Tubulin-Different-Phenotype (%)” value [6] was 4% and the “Total Cell Count” value [6] was 159. For the same compound, the “Population Apoptotic (%)” value [7] was 88%, the “Population Fragmented Nuclei (%)” value [7] was 22% and the “Population Healthy Nuclei (%)” value [7] was 71%. The “Population Hoechst High Intensity Objects (%)” value [7] was 1%, the “Population Membrane Permeable-Phenotype (%)” value [7] was 5% and the “Population Mitochondria Different-Phenotype (%)” value [7] was 3%. For the same compound, the “Population Mitotic Cells (%)” value [7] was 11%, the “Population Normal (%)” value [7] was 98% and the “Population Pyknosed Nuclei (%)” value [7] was 6%. The “Population Tubulin-Different-Phenotype (%)” value [7] was 3%, the “Total Cell Count” value [7] was 272 and the “Population Apoptotic (%)” value [8] was 75%. The “Population Fragmented Nuclei (%)” value [8] was 16%, the “Population Healthy Nuclei (%)” value [8] was 75% and the “Population Hoechst High Intensity Objects (%)” value [8] was 4%. For the same compound, the “Population Membrane Permeable-Phenotype (%)” value [8] was 3%, the “Population Mitochondria Different-Phenotype (%)” value [8] was 1% and the “Population Mitotic Cells (%)” value [8] was 25%. For the same compound, the “Population Normal (%)” value [8] was 95%, the “Population Pyknosed Nuclei (%)” value [8] was 7% and the “Total Cell Count” value [8] was 113. For the same compound, the “Population Apoptotic (%)” value [9] was 88%, the “Population Fragmented Nuclei (%)” value [9] was 16% and the “Population Healthy Nuclei (%)” value [9] was 74%. For the same compound, the “Population Hoechst High Intensity Objects (%)” value [9] was 2%, the “Population Membrane Permeable-Phenotype (%)” value [9] was 5% and the “Population Mitochondria Different-Phenotype (%)” value [9] was 2%. For the same compound, the “Population Mitotic Cells (%)” value [9] was 11%, the “Population Normal (%)” value [9] was 97% and the “Population Pyknosed Nuclei (%)” value [9] was 9%. The “Population Tubulin-Different-Phenotype (%)” value [9] was 2%, the “Total Cell Count” value [9] was 442 and the “Population Apoptotic (%)” value [10] was 94%. For the same compound, the “Population Fragmented Nuclei (%)” value [10] was 15%, the “Population Healthy Nuclei (%)” value [10] was 76% and the “Population Hoechst High Intensity Objects (%)” value [10] was 3%. For the same compound, the “Population Membrane Permeable-Phenotype (%)” value [10] was 6%, the “Population Mitochondria Different-Phenotype (%)” value [10] was 3% and the “Population Mitotic Cells (%)” value [10] was 5%. The “Population Normal (%)” value [10] was 96%, the “Population Pyknosed Nuclei (%)” value [10] was 8% and the “Population Tubulin-Different-Phenotype (%)” value [10] was 5%. For the same compound, the “Total Cell Count” value [10] was 215, the “Population Apoptotic (%)” value [11] was 96% and the “Population Fragmented Nuclei (%)” value [11] was 23%. The “Population Healthy Nuclei (%)” value [11] was 69%, the “Population Hoechst High Intensity Objects (%)” value [11] was 2% and the “Population Membrane Permeable-Phenotype (%)” value [11] was 6%. The “Population Mitochondria Different-Phenotype (%)” value [11] was 1%, the “Population Mitotic Cells (%)” value [11] was 3% and the “Population Normal (%)” value [11] was 97%. For the same compound, the “Population Pyknosed Nuclei (%)” value [11] was 7%, the “Population Tubulin-Different-Phenotype (%)” value [11] was 4% and the “Total Cell Count” value [11] was 365. The “Population Apoptotic (%)” value [12] was 85%, the “Population Fragmented Nuclei (%)” value [12] was 11% and the “Population Healthy Nuclei (%)” value [12] was 83%. For the same compound, the “Population Hoechst High Intensity Objects (%)” value [12] was 5%, the “Population Membrane Permeable-Phenotype (%)” value [12] was 5% and the “Population Mitotic Cells (%)” value [12] was 14%. For the same compound, the “Population Normal (%)” value [12] was 94%, the “Population Pyknosed Nuclei (%)” value [12] was 5% and the “Total Cell Count” value [12] was 147.
